Reference: ChEMBL document CHEMBL3286209, “Synthesis and biological activities of novel pleuromutilin derivatives with a substituted thiadiazole moiety as potent drug-resistant bacteria inhibitors” (J Med Chem, 2014)
In brackets after ≈: the same amount, converted by molar mass.

Experiments:
Format in all cases: functional
Staphylococcus aureus [1] = assay: Antibacterial activity against methicillin-resistant Staphylococcus aureus at 320 ug/ml after 24 hrs by Oxford cup assay; conditions: read-out: IZ
Outline: (§1)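 Oxford cup diffusion using clinical isolates. Inocula are made in 0.9% saline to a McFarland standard and spread on nutrient agar. […] Inhibition zone diameter is measured after 24 h at 37 °C. Run in triplicate.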

[2] = system: Staphylococcus epidermidis; assay: Antibacterial activity against methicillin-resistant Staphylococcus epidermidis after 48 hrs by agar dilution method
Outline: (§2)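 Agar dilution per NCCLS using clinical isolates. Compound DMSO/water solutions are 2-fold serially diluted in water, then mixed 1:10 into hot Mueller–Hinton agar. Inocula come from blood slants, adjusted to about 10⁵−10⁶ cfu/mL in 0.90% saline, and spotted at 10 μL. Plates incubated at 36.5 °C for 48 h. MIC is the lowest concentration giving complete growth inhibition. Run in triplicate at pH 7.40.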

Streptococcus agalactiae [3] = assay: Antibacterial activity against Streptococcus agalactiae at 320 ug/ml after 24 hrs by Oxford cup assay; conditions: read-out: IZ
Outline: (§3)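 Oxford cup diffusion: saline inoculum set by McFarland standard, spread on nutrient agar plates. […] Inhibition zone measured after 24 h at 37 °C; triplicate.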

Escherichia coli [4] = assay: Antibacterial activity against Escherichia coli at 160 ug/ml after 24 hrs by Oxford cup assay; conditions: read-out: IZ; outline: as §3
[5] = system: Staphylococcus epidermidis; assay: Antibacterial activity against methicillin-resistant Staphylococcus epidermidis at 320 ug/ml after 24 hrs by Oxford cup assay; conditions: read-out: IZ; outline: as §1
[6] = system: Staphylococcus epidermidis; assay: Antibacterial activity against methicillin-resistant Staphylococcus epidermidis at 160 ug/ml after 24 hrs by Oxford cup assay; conditions: read-out: IZ; outline: as §1
Escherichia coli [7] = assay: Antibacterial activity against Escherichia coli at 320 ug/ml after 24 hrs by Oxford cup assay; conditions: read-out: IZ; outline: as §3
Staphylococcus aureus [8] = assay: Antibacterial activity against methicillin-resistant Staphylococcus aureus at 160 ug/ml after 24 hrs by Oxford cup assay; conditions: read-out: IZ; outline: as §1
Escherichia coli [9] = assay: Antibacterial activity against Escherichia coli after 48 hrs by agar dilution method
Outline: (§4)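 Agar dilution per NCCLS on Mueller–Hinton agar; compound in DMSO/water, 2-fold serial dilutions in distilled water, 2 mL dilution mixed into 18 mL hot agar. Clinical isolates from blood slants, adjusted to about 10⁵−10⁶ cfu/mL in 0.90% saline; 10 μL spotted. Incubated 36.5 °C for 48 h; MIC = lowest concentration giving complete growth inhibition. Triplicate runs.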

Streptococcus agalactiae [10] = assay: Antibacterial activity against Streptococcus agalactiae after 48 hrs by agar dilution method; outline: as §4
Staphylococcus aureus [11] = assay: Antibacterial activity against methicillin-resistant Staphylococcus aureus after 48 hrs by agar dilution method; outline: as §2
Streptococcus agalactiae [12] = assay: Antibacterial activity against Streptococcus agalactiae at 160 ug/ml after 24 hrs by Oxford cup assay; conditions: read-out: IZ; outline: as §3

SMILES	zone of inhibition at 320 µg/mL (Staphylococcus aureus [1])	MIC [2]	zone of inhibition at 320 µg/mL (Streptococcus agalactiae [3])	zone of inhibition at 160 µg/mL (Escherichia coli [4])	zone of inhibition at 320 µg/mL [5]	zone of inhibition at 160 µg/mL [6]	zone of inhibition at 320 µg/mL (Escherichia coli [7])	zone of inhibition at 160 µg/mL (Staphylococcus aureus [8])	MIC (Escherichia coli [9])	MIC (Streptococcus agalactiae [10])	MIC (Staphylococcus aureus [11])	zone of inhibition at 160 µg/mL (Streptococcus agalactiae [12])
C=C[C@]1(C)C[C@@H](OC(=O)CSc2nnc(NC(=O)c3ccc(N)cc3)s2)[C@]2(C)[C@H](C)CC[C@]3(CCC(=O)[C@H]32)[C@@H](C)[C@@H]1O	13.2 mm	1 µg/mL (≈ 1.63 µM)	14 mm	10.7 mm	14.8 mm	12.1 mm	12.2 mm	11.4 mm	16 µg/mL (≈ 26.1 µM)	2 µg/mL (≈ 3.26 µM)	2 µg/mL (≈ 3.26 µM)	12.3 mm
C=C[C@]1(C)C[C@@H](OC(=O)CSc2nnc(NC(=O)CN(C)C)s2)[C@]2(C)[C@H](C)CC[C@]3(CCC(=O)[C@H]32)[C@@H](C)[C@@H]1O	17.6 mm	2 µg/mL (≈ 3.46 µM)	14.5 mm	10.1 mm	16 mm	14.3 mm	12 mm	15.4 mm	32 µg/mL (≈ 55.3 µM)	2 µg/mL (≈ 3.46 µM)	1 µg/mL (≈ 1.73 µM)	11.5 mm
C=C[C@]1(C)C[C@@H](OC(=O)CSc2nnc(NC(=O)CN3CCN(C)CC3)s2)[C@]2(C)[C@H](C)CC[C@]3(CCC(=O)[C@H]32)[C@@H](C)[C@@H]1O	12 mm	4 µg/mL (≈ 6.31 µM)	12.6 mm	10.6 mm	13.1 mm	10.7 mm	11.2 mm	11 mm	16 µg/mL (≈ 25.2 µM)	8 µg/mL (≈ 12.6 µM)	8 µg/mL (≈ 12.6 µM)	11.2 mm
CC[C@]1(C)C[C@@H](OC(=O)CSc2nnc(N)[nH]2)[C@]2(C)[C@H](C)CC[C@]3(CCC(=O)[C@H]32)[C@@H](C)[C@@H]1O [AZAMULIN]	18 mm	0.5 µg/mL (≈ 1.04 µM)	18.9 mm	16 mm	17 mm	15.4 mm	17.2 mm	16.5 mm	4 µg/mL (≈ 8.36 µM)	0.125 µg/mL (≈ 0.261 µM)	0.5 µg/mL (≈ 1.04 µM)	17.2 mm
C=C[C@]1(C)C[C@@H](OC(=O)CSc2nnc(NC(=O)CN(CC)CC)s2)[C@]2(C)[C@H](C)CC[C@]3(CCC(=O)[C@H]32)[C@@H](C)[C@@H]1O	12.3 mm	4 µg/mL (≈ 6.59 µM)	12.7 mm	9.13 mm	12.8 mm	11.5 mm	10.2 mm	11 mm	64 µg/mL (≈ 105 µM)	8 µg/mL (≈ 13.2 µM)	8 µg/mL (≈ 13.2 µM)	10.4 mm
C=C[C@]1(C)C[C@@H](OC(=O)CSc2nnc(NC(=O)c3ccc(OC)cc3)s2)[C@]2(C)[C@H](C)CC[C@]3(CCC(=O)[C@H]32)[C@@H](C)[C@@H]1O	15.5 mm	2 µg/mL (≈ 3.19 µM)	14.3 mm	10.7 mm	14.4 mm	9.52 mm	11.2 mm	12.2 mm	32 µg/mL (≈ 51 µM)	2 µg/mL (≈ 3.19 µM)	2 µg/mL (≈ 3.19 µM)	11.5 mm
C=C[C@]1(C)C[C@@H](OC(=O)CSc2nnc(NC(=O)c3cccc(OC)c3)s2)[C@]2(C)[C@H](C)CC[C@]3(CCC(=O)[C@H]32)[C@@H](C)[C@@H]1O	13.1 mm	4 µg/mL (≈ 6.37 µM)	12.8 mm	9.02 mm	13.8 mm	12.3 mm	10.9 mm	11.4 mm	≥ 64 µg/mL	8 µg/mL (≈ 12.7 µM)	8 µg/mL (≈ 12.7 µM)	11.7 mm
C=C[C@]1(C)C[C@@H](OC(=O)CSc2nnc(NC(=O)c3ccccc3Cl)s2)[C@]2(C)[C@H](C)CC[C@]3(CCC(=O)[C@H]32)[C@@H](C)[C@@H]1O	15 mm	8 µg/mL (≈ 12.7 µM)	15.5 mm	0 mm	12.6 mm	11.9 mm	10.3 mm	12.2 mm	≥ 64 µg/mL	2 µg/mL (≈ 3.16 µM)	2 µg/mL (≈ 3.16 µM)	12.7 mm
C=C[C@]1(C)C[C@@H](OC(=O)CSc2nnc(NC(=O)c3ccccc3N)s2)[C@]2(C)[C@H](C)CC[C@]3(CCC(=O)[C@H]32)[C@@H](C)[C@@H]1O	15.5 mm	2 µg/mL (≈ 3.26 µM)	13.8 mm	10.1 mm	15.2 mm	12.2 mm	11.3 mm	12.9 mm	16 µg/mL (≈ 26.1 µM)	4 µg/mL (≈ 6.53 µM)	4 µg/mL (≈ 6.53 µM)	12.4 mm
C=C[C@]1(C)C[C@@H](OC(=O)CSc2nnc(NC(=O)c3ccccc3OC)s2)[C@]2(C)[C@H](C)CC[C@]3(CCC(=O)[C@H]32)[C@@H](C)[C@@H]1O	14.8 mm	2 µg/mL (≈ 3.19 µM)	13.4 mm	9.96 mm	14.2 mm	11.9 mm	11.5 mm	12.2 mm	16 µg/mL (≈ 25.5 µM)	4 µg/mL (≈ 6.37 µM)	1 µg/mL (≈ 1.59 µM)	11.3 mm
C=C[C@]1(C)C[C@@H](OC(=O)CSc2nnc(NC(=O)c3cccc(N)c3)s2)[C@]2(C)[C@H](C)CC[C@]3(CCC(=O)[C@H]32)[C@@H](C)[C@@H]1O	19.2 mm	0.5 µg/mL (≈ 0.816 µM)	18.4 mm	12.7 mm	17.8 mm	16.1 mm	13.7 mm	17.5 mm	16 µg/mL (≈ 26.1 µM)	0.25 µg/mL (≈ 0.408 µM)	0.25 µg/mL (≈ 0.408 µM)	17.4 mm
C=C[C@]1(C)C[C@@H](OC(=O)CSc2nnc(NC(=O)c3cccc(Cl)c3)s2)[C@]2(C)[C@H](C)CC[C@]3(CCC(=O)[C@H]32)[C@@H](C)[C@@H]1O	14.7 mm	2 µg/mL (≈ 3.16 µM)	13.5 mm	11.7 mm	15 mm	12.9 mm	12.6 mm	13.4 mm	32 µg/mL (≈ 50.6 µM)	2 µg/mL (≈ 3.16 µM)	2 µg/mL (≈ 3.16 µM)	12.7 mm
C=C[C@]1(C)C[C@@H](OC(=O)CSCCN(CC)CC)[C@]2(C)[C@H](C)CC[C@]3(CCC(=O)[C@H]32)[C@@H](C)[C@@H]1O [TIAMULIN]	17.2 mm	2 µg/mL (≈ 4.05 µM)	16.1 mm	13.6 mm	15.6 mm	13.9 mm	15.8 mm	16.9 mm	16 µg/mL (≈ 32.4 µM)	0.5 µg/mL (≈ 1.01 µM)	0.5 µg/mL (≈ 1.01 µM)	14.6 mm
